Source: PubChem
The list is not random: actives were taken first. Their share in the collection is about 9.6%.
TNAP act hiacc: TNAP (human) activation, high acceptor; P05186; purified TNAP, CDP-star luminescence, 1 M DEA, 30 min; active compounds read high; 0 = EDTA background, 1 = DMSO-only activity; activation factor at 20 µM; 200,000 tested, under 10 active; AID 1136;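 active = activation factor at least 2 at 20 µM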
Target sequence (P05186 whole entry, looked up): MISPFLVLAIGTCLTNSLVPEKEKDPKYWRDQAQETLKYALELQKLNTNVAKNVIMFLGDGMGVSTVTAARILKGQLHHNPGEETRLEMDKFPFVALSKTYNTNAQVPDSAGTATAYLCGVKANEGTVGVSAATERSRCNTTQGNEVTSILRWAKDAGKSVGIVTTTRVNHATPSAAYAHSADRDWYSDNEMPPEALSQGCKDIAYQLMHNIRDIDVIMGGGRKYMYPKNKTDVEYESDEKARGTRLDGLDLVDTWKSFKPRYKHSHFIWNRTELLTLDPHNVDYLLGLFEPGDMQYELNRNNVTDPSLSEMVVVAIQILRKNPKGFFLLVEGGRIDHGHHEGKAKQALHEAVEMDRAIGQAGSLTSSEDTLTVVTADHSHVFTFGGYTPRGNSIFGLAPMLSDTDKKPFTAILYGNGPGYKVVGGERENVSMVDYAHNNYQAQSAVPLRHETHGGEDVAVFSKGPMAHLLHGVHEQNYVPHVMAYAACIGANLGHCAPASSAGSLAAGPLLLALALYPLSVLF
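Assay system: human TNAP; Input: enzyme diluted 1/800 final; Reagent: CDP-star luminogenic substrate at 100 µM final; Timing: 30 min, room temperature; Signal: luminescence; Evaluation: TNAP activation factor scaled between EDTA and DMSO control wells.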
TNAP inh hi DEA: blocks human TNAP under high phosphate acceptor concentration | P05186 | purified TNAP, CDP-star luminescence, 1 M DEA | inhibition, % at 20 µM | 200,000 tested, 0.03% active;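 active = over 50% inhibition of tissue-nonspecific alkaline phosphatase at 20 µM in the single-dose screen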;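 note: plate controls were DMSO wells for no effect and EDTA-quenched wells as full inhibition for full effect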
TNAP inh noacc: blocks human TNAP activity with no phosphate acceptor present. purified TNAP, CDP-star luminescence, 30 min. inhibition, % at 20 µM. 200,000 tested, 0.26% active. AID 1012;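 active = tissue-nonspecific alkaline phosphatase inhibition above about 50% at 20 µM in the single-dose screen, limit read from the data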;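 note: 0% = DMSO negative control and 100% = EDTA positive control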
L major viab: reduces viability of Leishmania major promastigotes. resazurin fluorescence viability. inhibition, % at 10 µM. 200,000 tested, 9% active; in the data active = inhibition above about 50%;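 note: promastigotes grown with compound for 44 hours at 28 °C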
HCT116 PTEN-null: PTEN-deleted cell growth suppression; HCT116 PTEN-null viability, CellTiter-Glo, 60 h; active compounds read low; viability, % at 10 µM; 140,000 tested, 1.2% active;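 active = viability at or below a set limit, 4 SD under the median of all tested compounds, cut at about 3.7% in these data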;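 note: PTEN knockout HCT116 line with beta catenin targeted HCT116 as companion control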
HCT116 bCat-KO: beta-catenin-lacking colon tumor cell growth suppression. HCT116 beta-catenin knockout viability, CellTiter-Glo, 60 h; active compounds read low. viability, % at 10 µM. 140,000 tested, 1.5% active;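 active = viability at or under a set limit, the compound median less 4 SD, cut at about 6% in these data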;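 note: 0% = Hyamine 1622 control at 20 µM and 100% = untreated cell control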
Active calls of the source: *; . = not tested or not shown.

SMILES	TNAP act hiacc	TNAP inh hi DEA	TNAP inh noacc	L major viab	HCT116 PTEN-null	HCT116 bCat-KO
NC(=O)c1c(NC(=O)CCCn2cnc([N+](=O)[O-])n2)sc2c1CCCC2	1	-4.3	-22.5	54.5*	.	.
Cc1nn(-c2ccccc2)c(N2CCCC2)c1/C=N/NC(=O)c1ccccc1O	1	-0.5	-1.8	5.9	90.9	88.0
O=C(O)C1CCN(Cc2ccccn2)CC1	1	-1.9	-4.4	-4.7	.	.
COc1cc(C=O)ccc1OCCOCCOc1ccccc1Cl	1	-0.2	-3.6	0.5	85.0	89.5
Cc1ccn2c(NC(C)(C)C)c(-c3cccs3)nc2c1	1	0.5	-6.1	26.3	.	.
O=C(/C=C/c1cccc([N+](=O)[O-])c1)c1ccc2c(c1)OCCO2	1.1	-5.6	-17.0	97.8*	11.2	15.2
Nc1cc(-c2cccc(Br)c2)nn1Cc1ccccc1	1	0.4	-5.3	3.4	65.0	64.3
O=C(CCCn1cnc([N+](=O)[O-])n1)Nc1ccc(Cl)cc1Cl	1	2.9	-13.8	33.8	93.6	93.4
COc1cc(OC)c(OC)cc1CNC1CCCCCC1	1.1	-5.0	-11.2	15.5	84.7	76.9
O=S(=O)(NCC(c1ccco1)N1CCN(c2ccccc2)CC1)c1ccc(F)cc1 (centres undefined)	1	-2.7	-3.7	5.7	81.5	88.7
Clc1cccc(Oc2ncccn2)c1	1.1	-5.8	-12.8	50.3*	101.2	84.6
Cc1cc(C)n(-c2cccc(CN3CCC(CO)(Cc4ccccc4)CC3)c2)n1	1	-0.5	-3.7	9.4	.	.
Cc1[nH]c2ccccc2c1/C=N/Nc1nncn1N	1	-2.4	-11.3	9.5	.	.
Cn1c2ccccc2c(=O)c2c(=O)n(-c3ccccc3)c(C3CCCCC3)nc21	1.1	-10.0	-1.7	64.8*	76.2	74.4
O=C(CN1CCOCC1)N1CCCc2ccccc21	1	-4.3	-6.8	-5.1	.	.
CCOC(=O)C(NC(=O)c1ccc(F)cc1)(Nc1sc2c(c1C(N)=O)CCC2)C(F)(F)F (centres undefined)	1.1	-8.4	-15.0	74.5*	80.0	83.0
COc1cc2c(cc1OC)-c1c(OC)c(OC)cc3ccnc(c13)C2=O	0.9	7.2	1.5	63.3*	5.8	12.7
c1ccc(CCn2nnnc2C(c2cccnc2)N2CCN(c3nc4ccccc4s3)CC2)cc1 (centres undefined)	1	-3.7	-6.9	100.4*	25.0	25.7
Cc1ccc(NS(=O)(=O)c2ccc(Cl)c(C(=O)Nc3ccccc3-c3nc4ccccc4[nH]3)c2)cc1C	1	-3.3	-8.1	25.4	9.4	14.4
O=C(Nc1nc2c(s1)CN(Cc1ccccc1)CC2)c1cccc(S(=O)(=O)N2CCc3ccccc32)c1	0.9	6.5	1.8	61.8*	80.7	77.0
O=C(CCCO)c1ccc2c(c1)OCCO2	1	-4.5	-11.7	-0.7	104.5	104.2
COc1ccc(C2C(C#N)=C(N)Oc3cc4c(cc32)OCO4)cc1 (centres undefined)	1	1.2	-7.9	96.0*	36.7	48.0
COc1ccc(-c2csc3nc(C)nc(N4CCC(C)CC4)c23)cc1OC	1	-4.5	-8.4	89.5*	.	.
CCOC(=O)c1c(C)[nH]c2cc(Br)c(O)cc12	1.1	-5.5	-5.9	17.2	87.8	74.3
CC(Oc1ccccc1Cl)C(=O)N1CCOCC1 (centres undefined)	1	-4.4	-6.2	-1.5	101.3	91.4
SMILES	TNAP act hiacc	TNAP inh hi DEA	TNAP inh noacc	L major viab	HCT116 PTEN-null	HCT116 bCat-KO
CC1(C)CC(N2CCN(c3ccccc3)CC2)=CC(=[N+]2CCCC2)C1	1.1	-10.3	-18.2	99.3*	11.5	12.1
Clc1ccc(-c2nc3ccccn3c2CN2CCOCC2)cc1	1	0.3	9.2	35.4	74.5	77.0
Nc1nc(SCC(=O)c2cc3ccccc3o2)n[nH]1	1	1.7	-15.7	-0.5	.	.
COCCn1nnnc1C(c1ccccc1)N1CCN(c2ccccc2)CC1 (centres undefined)	1	1.9	-7.1	0.7	88.2	91.9
CCc1ccc2nc(Nc3nc(COC)cc(=O)[nH]3)nc(C)c2c1	1.1	-5.1	-205.0	11.6	90.9	83.2
COc1cccc(/C=N/Nc2ncnc3c2ncn3Cc2ccccc2)c1O	1	-2.2	-150.2	87.9*	15.7	14.3
CCOC(=O)C1(Cc2cccc(OC)c2)CCN(Cc2cccn2-c2ccccn2)CC1	1.1	-7.6	-14.4	22.1	.	.
COc1ccccc1N(C)S(=O)(=O)c1ccc(C(=O)OCC(=O)NCC(F)(F)F)cc1	1	-4.2	-11.1	-9.9	.	.
O=C(CN(c1ccccc1)S(=O)(=O)c1ccccc1)N1CCN(Cc2ccc3c(c2)OCO3)CC1	1	-3.8	-12.0	72.0*	72.1	81.4
Cc1nnc(SCCN2CCOCC2)c2nn(-c3ccccc3F)c(C)c12	1	3.2	-2.1	52.8*	92.8	81.5
CCOC(=O)c1c(NC(=S)NC(=O)c2ccc(Cn3cc(Cl)cn3)o2)sc2c1CCCCC2	1	-1.0	-0.6	-0.8	5.8	2.4*
COc1cc(C(=O)NC2CCCCC2)ccc1OCc1ccc(Cl)cc1Cl	1.1	-5.8	-11.5	73.6*	48.4	58.9
COc1ccc(Br)cc1S(=O)(=O)NCCCN1CCOCC1	1	-0.7	-11.4	-4.3	.	.
Cc1ccc(/C=C/C(=O)N2CCC(Cc3ccccc3)CC2)cc1	1	-4.2	-12.7	42.6	91.0	95.9
CCCOc1cccc(C(=O)NC(=S)Nc2ccc(N3CCN(C)CC3)cc2)c1	1	-0.8	5.8	0.1	.	.
c1ccc(COc2ccccc2CNC23CC4CC(CC(C4)C2)C3)cc1	1.1	-10.8	-18.1	71.0*	.	.
COc1ccc(N2CCN(Cc3nc4scc(-c5ccccc5)c4c(=O)[nH]3)CC2)cc1	1	-1.0	-5.0	61.6*	78.6	80.6
CC(C)N(C(=O)CSc1nnc(-c2cc3ccccc3cc2O)n1Cc1ccco1)C(C)C	1.1	-5.5	-12.8	53.5*	64.4	57.7
COc1ccc(NC(=O)C2CCC(CNS(=O)(=O)c3cccs3)CC2)cc1 (centres undefined)	1	0.6	-3.2	-7.5	.	.
COCCCNCCOc1cc(C(C)C)ccc1C	1	-3.0	4.6	90.9*	87.0	93.6
CN1CCN(c2nc(-c3ccccn3)nc3ccccc23)CC1	1	-3.4	-12.8	99.9*	74.1	85.4
CCc1ccc(Nc2nnc(SCC(=O)N(C)CC(=O)Nc3ccccc3CC)s2)cc1	1.1	-7.9	-4.5	73.5*	62.8	67.3
COc1cccc(-n2nc(-c3ccnn3-c3ccc(F)cc3)c(=O)n(C)c2=O)c1	1	-0.4	-11.9	51.8*	84.2	91.0
